Measurements: ChEMBL document CHEMBL4689842, “EUbOPEN Chemogenomics Library wave 1” (2021)

Test system: Fibroblast
Experiment: Multiplex assay against human fibroblast
Type: toxicity, cell-based
Outline: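 Cells were classed with CellPathfinder machine-learning gating, first as Hoechst high-intensity objects or normal cells, then (normal cells) as healthy, pyknosed or fragmented nuclei, and finally (pyknosed cells) as mitotic or apoptotic. Staining of live cells at seeding used Hoechst33342, BioTracker Green Microtubule Cytoskeleton Dye, MitoTracker Red and Annexin V Alexa Fluor 680, with imaging on a CQ1 microscope at 37°C and 5% CO2 after compound addition. Tubulin, mitochondrial-mass and membrane-permeability phenotypes are per cents of healthy-nucleus cells.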

[1] = 12 h, 1 µM, compound concentration 1 uM, replicate 1
[2] = 12 h, 1 µM, compound concentration 1 uM, replicate 2
[3] = 12 h, 10 µM, compound concentration 10 uM, replicate 1
[4] = 12 h, 10 µM, compound concentration 10 uM, replicate 2
[5] = 24 h, 1 µM, compound concentration 1 uM, replicate 1
[6] = 24 h, 1 µM, compound concentration 1 uM, replicate 2
[7] = 24 h, 10 µM, compound concentration 10 uM, replicate 1
[8] = 24 h, 10 µM, compound concentration 10 uM, replicate 2
[9] = 48 h, 1 µM, compound concentration 1 uM, replicate 1
[10] = 48 h, 1 µM, compound concentration 1 uM, replicate 2
[11] = 48 h, 10 µM, compound concentration 10 uM, replicate 1
[12] = 48 h, 10 µM, compound concentration 10 uM, replicate 2

Cc1cccc(CN2CCN(C(c3ccccc3)c3ccc(Cl)cc3)CC2)c1.Cl.Cl (centres undefined)
Population Apoptotic (%) [1]: 64%
Population Fragmented Nuclei (%) [1]: 22%
Population Healthy Nuclei (%) [1]: 48%
Population Hoechst High Intensity Objects (%) [1]: 22%
Population Membrane Permeable-Phenotype (%) [1]: 34%
Population Mitochondria Different-Phenotype (%) [1]: 8%
Population Mitotic Cells (%) [1]: 35%
Population Normal (%) [1]: 77%
Population Pyknosed Nuclei (%) [1]: 29%
Population Tubulin-Different-Phenotype (%) [1]: 44%
Total Cell Count [1]: 134
Population Apoptotic (%) [2]: 0%
Population Fragmented Nuclei (%) [2]: 16%
Population Healthy Nuclei (%) [2]: 79%
Population Hoechst High Intensity Objects (%) [2]: 8%
Population Membrane Permeable-Phenotype (%) [2]: 4%
Population Mitochondria Different-Phenotype (%) [2]: 26%
Population Mitotic Cells (%) [2]: 100%
Population Normal (%) [2]: 91%
Population Pyknosed Nuclei (%) [2]: 3%
Population Tubulin-Different-Phenotype (%) [2]: 23%
Total Cell Count [2]: 48
Population Apoptotic (%) [3]: 61%
Population Fragmented Nuclei (%) [3]: 26%
Population Healthy Nuclei (%) [3]: 38%
Population Hoechst High Intensity Objects (%) [3]: 11%
Population Membrane Permeable-Phenotype (%) [3]: 15%
Population Mitochondria Different-Phenotype (%) [3]: 45%
Population Mitotic Cells (%) [3]: 38%
Population Normal (%) [3]: 88%
Population Pyknosed Nuclei (%) [3]: 34%
Population Tubulin-Different-Phenotype (%) [3]: 90%
Total Cell Count [3]: 127
Population Apoptotic (%) [4]: 50%
Population Fragmented Nuclei (%) [4]: 14%
Population Healthy Nuclei (%) [4]: 72%
Population Hoechst High Intensity Objects (%) [4]: 6%
Population Membrane Permeable-Phenotype (%) [4]: 6%
Population Mitochondria Different-Phenotype (%) [4]: 61%
Population Mitotic Cells (%) [4]: 50%
Population Normal (%) [4]: 93%
Population Pyknosed Nuclei (%) [4]: 13%
Population Tubulin-Different-Phenotype (%) [4]: 47%
Total Cell Count [4]: 58
Population Apoptotic (%) [5]: 75%
Population Fragmented Nuclei (%) [5]: 21%
Population Healthy Nuclei (%) [5]: 56%
Population Hoechst High Intensity Objects (%) [5]: 26%
Population Membrane Permeable-Phenotype (%) [5]: 34%
Population Mitochondria Different-Phenotype (%) [5]: 5%
Population Mitotic Cells (%) [5]: 25%
Population Normal (%) [5]: 73%
Population Pyknosed Nuclei (%) [5]: 21%
Population Tubulin-Different-Phenotype (%) [5]: 40%
Total Cell Count [5]: 125
Population Apoptotic (%) [6]: 80%
Population Fragmented Nuclei (%) [6]: 18%
Population Healthy Nuclei (%) [6]: 73%
Population Hoechst High Intensity Objects (%) [6]: 10%
Population Membrane Permeable-Phenotype (%) [6]: 11%
Population Mitochondria Different-Phenotype (%) [6]: 13%
Population Mitotic Cells (%) [6]: 20%
Population Normal (%) [6]: 89%
Population Pyknosed Nuclei (%) [6]: 8%
Population Tubulin-Different-Phenotype (%) [6]: 22%
Total Cell Count [6]: 47
Population Apoptotic (%) [7]: 66%
Population Fragmented Nuclei (%) [7]: 29%
Population Healthy Nuclei (%) [7]: 44%
Population Hoechst High Intensity Objects (%) [7]: 14%
Population Membrane Permeable-Phenotype (%) [7]: 16%
Population Mitochondria Different-Phenotype (%) [7]: 40%
Population Mitotic Cells (%) [7]: 33%
Population Normal (%) [7]: 85%
Population Pyknosed Nuclei (%) [7]: 26%
Population Tubulin-Different-Phenotype (%) [7]: 86%
Total Cell Count [7]: 132
Population Apoptotic (%) [8]: 11%
Population Fragmented Nuclei (%) [8]: 10%
Population Healthy Nuclei (%) [8]: 77%
Population Hoechst High Intensity Objects (%) [8]: 5%
Population Membrane Permeable-Phenotype (%) [8]: 5%
Population Mitochondria Different-Phenotype (%) [8]: 63%
Population Mitotic Cells (%) [8]: 88%
Population Normal (%) [8]: 94%
Population Pyknosed Nuclei (%) [8]: 12%
Population Tubulin-Different-Phenotype (%) [8]: 45%
Total Cell Count [8]: 67
Population Apoptotic (%) [9]: 66%
Population Fragmented Nuclei (%) [9]: 30%
Population Healthy Nuclei (%) [9]: 58%
Population Hoechst High Intensity Objects (%) [9]: 18%
Population Membrane Permeable-Phenotype (%) [9]: 20%
Population Mitochondria Different-Phenotype (%) [9]: 3%
Population Mitotic Cells (%) [9]: 33%
Population Normal (%) [9]: 81%
Population Pyknosed Nuclei (%) [9]: 10%
Population Tubulin-Different-Phenotype (%) [9]: 30%
Total Cell Count [9]: 136
Population Apoptotic (%) [10]: 87%
Population Fragmented Nuclei (%) [10]: 24%
Population Healthy Nuclei (%) [10]: 68%
Population Hoechst High Intensity Objects (%) [10]: 9%
Population Membrane Permeable-Phenotype (%) [10]: 6%
Population Mitochondria Different-Phenotype (%) [10]: 7%
Population Mitotic Cells (%) [10]: 12%
Population Normal (%) [10]: 90%
Population Pyknosed Nuclei (%) [10]: 7%
Population Tubulin-Different-Phenotype (%) [10]: 44%
Total Cell Count [10]: 124
Population Apoptotic (%) [11]: 57%
Population Fragmented Nuclei (%) [11]: 39%
Population Healthy Nuclei (%) [11]: 54%
Population Hoechst High Intensity Objects (%) [11]: 12%
Population Membrane Permeable-Phenotype (%) [11]: 16%
Population Mitochondria Different-Phenotype (%) [11]: 25%
Population Mitotic Cells (%) [11]: 42%
Population Normal (%) [11]: 87%
Population Pyknosed Nuclei (%) [11]: 6%
Population Tubulin-Different-Phenotype (%) [11]: 79%
Total Cell Count [11]: 124
Population Apoptotic (%) [12]: 50%
Population Fragmented Nuclei (%) [12]: 42%
Population Healthy Nuclei (%) [12]: 52%
Population Membrane Permeable-Phenotype (%) [12]: 9%
Population Mitochondria Different-Phenotype (%) [12]: 34%
Population Mitotic Cells (%) [12]: 50%
Population Pyknosed Nuclei (%) [12]: 5%
Population Tubulin-Different-Phenotype (%) [12]: 88%
Total Cell Count [12]: 133

CCc1ccc(OCc2ccccc2C(=O)Nc2ccc3nc(C)cc(N)c3c2)cc1.Cl
Population Apoptotic (%) [1]: 67%
Population Fragmented Nuclei (%) [1]: 31%
Population Healthy Nuclei (%) [1]: 33%
Population Hoechst High Intensity Objects (%) [1]: 11%
Population Membrane Permeable-Phenotype (%) [1]: 9%
Population Mitochondria Different-Phenotype (%) [1]: 44%
Population Mitotic Cells (%) [1]: 32%
Population Normal (%) [1]: 88%
Population Pyknosed Nuclei (%) [1]: 35%
Population Tubulin-Different-Phenotype (%) [1]: 63%
Total Cell Count [1]: 177
Population Apoptotic (%) [2]: 71%
Population Fragmented Nuclei (%) [2]: 33%
Population Hoechst High Intensity Objects (%) [2]: 16%
Population Membrane Permeable-Phenotype (%) [2]: 28%
Population Mitochondria Different-Phenotype (%) [2]: 92%
Population Mitotic Cells (%) [2]: 28%
Population Normal (%) [2]: 84%
Population Pyknosed Nuclei (%) [2]: 33%
Population Tubulin-Different-Phenotype (%) [2]: 85%
Total Cell Count [2]: 68
Population Apoptotic (%) [3]: 26%
Population Fragmented Nuclei (%) [3]: 15%
Population Healthy Nuclei (%) [3]: 18%
Population Hoechst High Intensity Objects (%) [3]: 22%
Population Membrane Permeable-Phenotype (%) [3]: 16%
Population Mitochondria Different-Phenotype (%) [3]: 55%
Population Mitotic Cells (%) [3]: 73%
Population Normal (%) [3]: 77%
Population Pyknosed Nuclei (%) [3]: 65%
Population Tubulin-Different-Phenotype (%) [3]: 88%
Total Cell Count [3]: 125
Population Apoptotic (%) [4]: 76%
Population Fragmented Nuclei (%) [4]: 8%
Population Healthy Nuclei (%) [4]: 14%
Population Hoechst High Intensity Objects (%) [4]: 12%
Population Membrane Permeable-Phenotype (%) [4]: 100%
Population Mitochondria Different-Phenotype (%) [4]: 100%
Population Mitotic Cells (%) [4]: 23%
Population Normal (%) [4]: 87%
Population Pyknosed Nuclei (%) [4]: 77%
Population Tubulin-Different-Phenotype (%) [4]: 100%
Total Cell Count [4]: 50
Population Apoptotic (%) [5]: 79%
Population Fragmented Nuclei (%) [5]: 32%
Population Healthy Nuclei (%) [5]: 22%
Population Hoechst High Intensity Objects (%) [5]: 13%
Population Membrane Permeable-Phenotype (%) [5]: 10%
Population Mitochondria Different-Phenotype (%) [5]: 60%
Population Mitotic Cells (%) [5]: 20%
Population Normal (%) [5]: 86%
Population Pyknosed Nuclei (%) [5]: 45%
Population Tubulin-Different-Phenotype (%) [5]: 86%
Total Cell Count [5]: 158
Population Apoptotic (%) [6]: 83%
Population Fragmented Nuclei (%) [6]: 25%
Population Healthy Nuclei (%) [6]: 28%
Population Hoechst High Intensity Objects (%) [6]: 17%
Population Membrane Permeable-Phenotype (%) [6]: 27%
Population Mitochondria Different-Phenotype (%) [6]: 90%
Population Mitotic Cells (%) [6]: 16%
Population Normal (%) [6]: 82%
Population Pyknosed Nuclei (%) [6]: 46%
Population Tubulin-Different-Phenotype (%) [6]: 63%
Total Cell Count [6]: 92
Population Apoptotic (%) [7]: 40%
Population Fragmented Nuclei (%) [7]: 25%
Population Healthy Nuclei (%) [7]: 48%
Population Hoechst High Intensity Objects (%) [7]: 50%
Population Membrane Permeable-Phenotype (%) [7]: 16%
Population Mitochondria Different-Phenotype (%) [7]: 37%
Population Mitotic Cells (%) [7]: 60%
Population Normal (%) [7]: 49%
Population Pyknosed Nuclei (%) [7]: 25%
Population Tubulin-Different-Phenotype (%) [7]: 97%
Total Cell Count [7]: 155
Population Apoptotic (%) [8]: 70%
Population Fragmented Nuclei (%) [8]: 15%
Population Healthy Nuclei (%) [8]: 38%
Population Hoechst High Intensity Objects (%) [8]: 31%
Population Membrane Permeable-Phenotype (%) [8]: 47%
Population Mitochondria Different-Phenotype (%) [8]: 94%
Population Mitotic Cells (%) [8]: 30%
Population Normal (%) [8]: 68%
Population Pyknosed Nuclei (%) [8]: 45%
Population Tubulin-Different-Phenotype (%) [8]: 94%
Total Cell Count [8]: 47
Population Apoptotic (%) [9]: 90%
Population Fragmented Nuclei (%) [9]: 46%
Population Healthy Nuclei (%) [9]: 20%
Population Hoechst High Intensity Objects (%) [9]: 20%
Population Membrane Permeable-Phenotype (%) [9]: 40%
Population Mitochondria Different-Phenotype (%) [9]: 32%
Population Mitotic Cells (%) [9]: 9%
Population Normal (%) [9]: 79%
Population Pyknosed Nuclei (%) [9]: 33%
Population Tubulin-Different-Phenotype (%) [9]: 72%
Total Cell Count [9]: 157
Population Apoptotic (%) [10]: 84%
Population Fragmented Nuclei (%) [10]: 51%
Population Healthy Nuclei (%) [10]: 25%
Population Hoechst High Intensity Objects (%) [10]: 16%
Population Membrane Permeable-Phenotype (%) [10]: 30%
Population Mitochondria Different-Phenotype (%) [10]: 55%
Population Mitotic Cells (%) [10]: 15%
Population Normal (%) [10]: 83%
Population Pyknosed Nuclei (%) [10]: 23%
Population Tubulin-Different-Phenotype (%) [10]: 70%
Total Cell Count [10]: 96
Population Fragmented Nuclei (%) [11]: 68%
Population Healthy Nuclei (%) [11]: 28%
Population Hoechst High Intensity Objects (%) [11]: 47%
Population Membrane Permeable-Phenotype (%) [11]: 4%
Population Mitochondria Different-Phenotype (%) [11]: 68%
Population Normal (%) [11]: 52%
Population Pyknosed Nuclei (%) [11]: 2%
Population Tubulin-Different-Phenotype (%) [11]: 86%
Total Cell Count [11]: 146
Population Apoptotic (%) [12]: 100%
Population Fragmented Nuclei (%) [12]: 86%
Population Healthy Nuclei (%) [12]: 8%
Population Hoechst High Intensity Objects (%) [12]: 39%
Population Membrane Permeable-Phenotype (%) [12]: 0%
Population Mitochondria Different-Phenotype (%) [12]: 50%
Population Mitotic Cells (%) [12]: 0%
Population Normal (%) [12]: 60%
Population Pyknosed Nuclei (%) [12]: 4%
Population Tubulin-Different-Phenotype (%) [12]: 50%
Total Cell Count [12]: 38
